The record followed here is ChEMBL document CHEMBL2406905, “Improving the antibacterial activity and selectivity of an ultra short peptide by hydrophobic and hydrophilic amino acid stretches” (Bioorg Med Chem Lett, 2013).

Active and inactive are the calls of the source. No cut-off for these calls is given here.

Series [1] has as its system Staphylococcus epidermidis. Put plainly: Antibacterial activity against Staphylococcus epidermidis ATCC 12228 assessed as growth inhibition after 24 hrs. The note with it: for MIC90: Staphylococcus epidermidis, ATCC 12228, 24 h. The class given is functional. The gist of the method:
(§1)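 Log-phase bacteria adjusted to OD600 0.001 in nutrient broth. Peptide dilutions in 20 mM Tris–HCl pH 7.4 were added; buffer alone served as control. Incubation was 37 °C for 24 h. % inhibition was calculated from the OD600 change (24 h minus time zero) relative to the control change. MIC was the concentration giving >90% growth inhibition.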

In series [2] the test system is Salmonella typhi. Put plainly: Antibacterial activity against Salmonella typhi DMST 22842 assessed as growth inhibition after 24 hrs. As to conditions: for MIC90: Salmonella enterica, DMST 22842, 24 h. The class given is functional, Salmonella enterica subsp. enterica serovar Typhi.
A short description of series [3]: (§2) Antibacterial activity against Vibrio cholerae non-O1 non-O139 assessed as growth inhibition after 24 hrs. The class given is functional. As to conditions: for MIC90: Vibrio cholerae, non-O139, 24 h.
A further series has as its system Staphylococcus aureus. Put plainly: Antibacterial activity against Staphylococcus aureus ATCC 25923 assessed as growth inhibition after 24 hrs. The class given is functional. The note with it: for MIC90: Staphylococcus aureus, ATCC 25923, 24 h. In outline:
as §1

For the next series, the system named is Pseudomonas aeruginosa. Put plainly: Antibacterial activity against Pseudomonas aeruginosa ATCC 27853 assessed as growth inhibition after 24 hrs. The series is classed as functional. In outline: as §1
Series [4] relates to Escherichia coli. Put plainly: Antibacterial activity against Escherichia coli ATCC 25922 assessed as growth inhibition after 24 hrs. The series is classed as functional. In outline:
as §1

Series [5] relates to Escherichia coli. Put plainly: Bactericidal activity against Escherichia coli ATCC 25922 assessed as reduction in CFU at 11 ug/mL after 48 hrs. The class given is functional. The arrangement: scale not given: the % may be the effect or the level left. In outline: (§3)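 After the 24 h, 37 °C broth-microdilution exposure (log-phase inoculum at OD600 0.001, peptide in 20 mM Tris–HCl pH 7.4), 5 μL from each well was plated on agar and incubated at 37 °C for 48 h. 100% bactericidal concentration was the concentration giving a 99.9% CFU reduction from the starting inoculum.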

Series [6] concerns Escherichia coli. Put plainly: Antibacterial activity against Escherichia coli ATCC 25922 assessed as appearance of blebs on cell surface at 10 X MIC after 1 min by SEM analysis. The class given is functional, organism-based. In outline: (§4)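 Bacterial suspension at OD600 0.1 was exposed to peptide at 10× MIC for 1 min and 60 min. The negative control was 20 mM Tris–HCl buffer. Cell morphology was then examined by scanning electron microscopy.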

A short description of series [7]: Hemolytic activity in human RBC at 1 to 91 ug/ml. The series is classed as ADME, cell-based. As to conditions: erythrocyte. In outline: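 Human red blood cells were exposed to peptide. Minimal hemolytic concentration was taken as the lowest peptide concentration producing 5% hemolysis.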
The subject of the next series is RAW264.7. Put plainly: Cytotoxicity against mouse RAW264.7 cells assessed as cell viability at 1 to 91 ug/ml after 48 hrs by MTT assay. The class given is cell-based. As to conditions: raw264.7, 48 h. The gist of the method: (§5)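 Monolayer cell viability was read by MTT. Results are given as mean ± SEM (n = 8). Significance was tested by one-way ANOVA with Scheffe's multiple range test (p < 0.05).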

In another series the test system is Vero. Put plainly: Cytotoxicity against african green monkey Vero cells assessed as cell viability at 1 to 91 ug/ml after 48 hrs by MTT assay. The series is classed as cell-based. The note with it: chlorocebus sabaeus. The gist of the method:
as §5
For orientation: Tetrazolium dyes change colour on reduction, which living cells bring about.

Series [8] concerns Staphylococcus epidermidis. Put plainly: Bactericidal activity against Staphylococcus epidermidis ATCC 12228 assessed as reduction in CFU at 23 ug/mL after 48 hrs. The series is classed as functional. More on the design: scale not given: the % may be the effect or the level left. The gist of the method: as §3
Series [9] can be described thus: Therapeutic index, ratio of MHC for human RBC to MIC for Vibrio cholerae non-O1 non-O139. The note with it: human red blood cells (RBC), read-out: TI. The gist of the method: (§6)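 Index was calculated as MHC/MIC. MHC was the lowest peptide concentration producing 5% hemolysis of human red blood cells. MIC was the concentration giving >90% inhibition of bacterial growth (OD600) after 24 h at 37 °C in nutrient broth, with bacteria starting at OD600 0.001.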

A short description of series [10]: Therapeutic index, ratio of MHC for human RBC to MIC for Staphylococcus aureus ATCC 25923. The note with it: human red blood cells (RBC), read-out: TI. In outline:
as §6

Series [11] can be described thus: Therapeutic index, ratio of MHC for human RBC to MIC for Escherichia coli ATCC 25922. As to conditions: human red blood cells (RBC), read-out: TI. In outline:
as §6

Series [12] in a line: Therapeutic index, ratio of MHC for human RBC to MIC for Salmonella typhi DMST 22842. As to conditions: human red blood cells (RBC), read-out: TI. In outline:
as §6

A short description of series [13]: Therapeutic index, ratio of MHC for human RBC to MIC for Pseudomonas aeruginosa ATCC 27853. As to conditions: human red blood cells (RBC), read-out: TI. In outline:
as §6

Series [14] is described as follows: Therapeutic index, ratio of MHC for human RBC to MIC for Staphylococcus epidermidis ATCC 12228. The note with it: human red blood cells (RBC), read-out: TI. The gist of the method: as §6
The subject of series [15] is Staphylococcus epidermidis. Put plainly: Antibacterial activity against Staphylococcus epidermidis ATCC 12228 assessed as appearance of rough and wavy cell morphology at 10 X MIC after 1 min by SEM analysis. The series is classed as functional, organism-based. In outline: as §4
Series [16] relates to Salmonella typhi. Put plainly: Antibacterial activity against Salmonella typhi DMST 22842 assessed as appearance of rough and wavy cell morphology at 10 X MIC after 1 min by SEM analysis. The class given is functional, organism-based. The note with it: Salmonella enterica subsp. enterica serovar Typhi. In outline: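 Bacterial suspension (OD600 0.1) was incubated with peptide at 10×MIC for 1 and 60 min, with 20 mM Tris–HCl buffer as negative control. Cell morphology was examined by scanning electron microscopy.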

Series [17] has as its system Escherichia coli. Put plainly: Bactericidal activity against Escherichia coli ATCC 25922 assessed as reduction in CFU at 46 ug/mL after 48 hrs. The class given is functional. The arrangement: scale not given: the % may be the effect or the level left. In outline: as §3
The next series deals with Vibrio cholerae non-O1. The series is described as §2. The class given is functional.
[18] abbreviates: Pseudomonas aeruginosa, ATCC 27853, 24 h.
Where [19] appears, read: Escherichia coli, ATCC 25922, 24 h.

With H-NGVQPKY-OH, the “growth inhibition (GI)” value (in [1]; in the series with Salmonella typhi [2]; in series [3]; with Staphylococcus aureus; with Pseudomonas aeruginosa; in the series on Escherichia coli [4]) was under 90% in each case. Moreover, the MIC90 (in series [1]; with Salmonella typhi [2]; in [3]; in the series with Staphylococcus aureus; in the series with Pseudomonas aeruginosa (setting [18]); in the series with Escherichia coli [4] (setting [19])) was over 200 mg/L in each case.

For H-NGVQPKYKWWKWWKKWW-NH2, the Activity in the series on Escherichia coli [5] was 100%; in [7], “Non-toxic”; in the series on RAW264.7, “Non-toxic”; in the series on Vero, “Non-toxic”; in [8], 100%. For the same substance, the MIC90 – broadly, the lowest concentration that inhibits either 90% of growth or 90% of the strains tested, depending on the study – in series [1] is 23 mg/L; with Salmonella typhi [2], 23 mg/L; in [3] it was 11 mg/L; with Staphylococcus aureus, 46 mg/L; in the series on Pseudomonas aeruginosa (setting [18]) it was 91 mg/L; with Escherichia coli [4] (setting [19]) it was 11 mg/L. Further, the result in the series with Escherichia coli [6] was Active. Moreover, the selectivity ratio was determined as 4 in series [9]; 1 in [10]; 4 in series [11]; 2 in series [12]; 0.5 in series [13]; 2 in [14].

Regarding H-NGVQPKYRWWRWWRRWW-NH2, the outcome (in [15]; in the series with Salmonella typhi [16]; in series [8]) was Active. Besides, the MIC90 in [1] was 23 mg/L; with Salmonella typhi [2] it was 23 mg/L; in series [3] it was 46 mg/L; with Staphylococcus aureus, 91 mg/L; in the series on Escherichia coli [4] (setting [19]), 46 mg/L. For the same substance, the Activity result in series [7] is on record as “Non-toxic”; in the series with RAW264.7, “Non-toxic”; in the series on Vero, “Non-toxic”; in the series on Escherichia coli [17], 100%. In addition, the selectivity ratio was found to be 1 in [9]; 0.5 in series [10]; 1 in [11]; 2 in [12]; 2 in series [14]. The MIC90 result with Pseudomonas aeruginosa is “inactive”.

Consider H-NGVQPKYRWWRWWRRWW-OH, for which the outcome (in series [15]; with Salmonella typhi [16]; in [8]) was Active. For the same substance, the MIC90 in series [1] is 23 mg/L; in the series with Salmonella typhi [2] it was over 91 mg/L; in the series with Staphylococcus aureus, over 91 mg/L; in the series with Escherichia coli [4] (setting [19]), 46 mg/L. Further, the Activity result was “Toxic” in series [7], “Toxic” in the series with RAW264.7, “Toxic” with Vero and 100% in the series on Escherichia coli [17]. Further, the “growth inhibition (GI)” value in the series on Salmonella typhi [2] and in the series on Staphylococcus aureus was under 90% in each case. Besides, the selectivity ratio is under 0.25 in series [10], 0.5 in series [11], under 0.25 in series [12] and 1 in series [14]. In addition, the MIC90 entry with Vibrio cholerae non-O1 and in the series on Pseudomonas aeruginosa was “inactive” in each case.

Regarding H-NGVQPKYRWWRWWRRWWW-OH, the MIC90 in series [1] was 91 mg/L; with Salmonella typhi [2], over 91 mg/L; in the series with Staphylococcus aureus, over 91 mg/L; in the series on Escherichia coli [4] (setting [19]), over 91 mg/L. Further, the Activity entry in [7] is recorded as “Toxic”. Moreover, the “growth inhibition (GI)” value in the series on Salmonella typhi [2], in the series with Staphylococcus aureus and in the series on Escherichia coli [4] was under 90% in each case. For the same substance, the selectivity ratio in series [10] was under 0.25; in series [11] it was under 0.25; in [12] it was under 0.25; in series [14] it was 0.25. Besides, the MIC90 result in the series on Vibrio cholerae non-O1 and with Pseudomonas aeruginosa was “inactive” in each case.

Regarding H-NGVQPKYRWWRWWRRWWWW-NH2, the MIC90 in [1] is 91 mg/L; with Salmonella typhi [2] it was over 91 mg/L; in the series with Staphylococcus aureus it was over 91 mg/L; in the series with Pseudomonas aeruginosa (setting [18]), over 91 mg/L; with Escherichia coli [4] (setting [19]), over 91 mg/L. Also, in [7], the Activity entry is reported as “Toxic”. The “growth inhibition (GI)” value in the series with Salmonella typhi [2], with Staphylococcus aureus, in the series with Pseudomonas aeruginosa and in the series with Escherichia coli [4] was under 90% throughout. Also, the selectivity ratio is under 0.06 in series [10]; under 0.06 in series [11]; under 0.06 in [12]; under 0.06 in series [13]; 0.06 in [14]. Further, the MIC90 entry in the series with Vibrio cholerae non-O1 is “inactive”.

For H-NGVQPWYKWWKWWKKWW-NH2, the MIC90 in [1] is 91 mg/L; in the series on Salmonella typhi [2], over 91 mg/L; in series [3], 91 mg/L; with Staphylococcus aureus, over 91 mg/L; with Escherichia coli [4] (setting [19]), over 91 mg/L. The Activity entry in series [7] is on record as “Toxic”. Further, the selectivity ratio in series [9] was 0.06; in series [10], under 0.06; in series [11], under 0.06; in [12], under 0.06; in series [14] it was 0.06. In addition, the “growth inhibition (GI)” value in the series with Salmonella typhi [2], with Staphylococcus aureus and with Escherichia coli [4] was under 90% throughout. For the same substance, the MIC90 entry in the series with Pseudomonas aeruginosa is “inactive”.

For H-RWWRWWRRWW-NH2, the “growth inhibition (GI)” value (in series [1]; with Salmonella typhi [2]; with Staphylococcus aureus; with Escherichia coli [4]) was under 90% throughout. The MIC90 is over 91 mg/L in series [1]; over 91 mg/L in the series with Salmonella typhi [2]; 23 mg/L in series [3]; over 91 mg/L with Staphylococcus aureus; 46 mg/L in the series with Pseudomonas aeruginosa (setting [18]); over 91 mg/L in the series with Escherichia coli [4] (setting [19]). Further, the Activity entry in [7] is “Toxic”. The selectivity ratio is 0.08 in [9]; under 0.02 in series [10]; under 0.02 in series [11]; under 0.02 in series [12]; 0.04 in series [13]; under 0.02 in [14].

As to H-RWWRWWRRWWW-NH2, the “growth inhibition (GI)” value (in [1]; with Salmonella typhi [2]; in [3]; in the series on Staphylococcus aureus) was under 90% in each case. The MIC90 (in series [1]; in the series with Salmonella typhi [2]; in series [3]; in the series with Staphylococcus aureus) was over 91 mg/L in each case. The Activity result in [7] was “Toxic”. In addition, the selectivity ratio in series [9], in [10], in [12] and in series [14] was under 0.02 each time. Further, the MIC90 entry with Pseudomonas aeruginosa and in the series with Escherichia coli [4] was “inactive” in each case.
